Test results as given in ChEMBL document CHEMBL2331331 (J Med Chem, 2013).
Active and inactive are the calls of the source. No cut-off for these calls is given here.

How the values were obtained:
[1] = target: T1, Receptor-type tyrosine-protein kinase FLT3 (Homo sapiens, UniProt P36888); assay: Inhibition of FLT3 phosphorylation in human MV4-11 cells after 20 hrs by Western blotting analysis; assay type: cell-based
T1 sequence (P36888 whole entry): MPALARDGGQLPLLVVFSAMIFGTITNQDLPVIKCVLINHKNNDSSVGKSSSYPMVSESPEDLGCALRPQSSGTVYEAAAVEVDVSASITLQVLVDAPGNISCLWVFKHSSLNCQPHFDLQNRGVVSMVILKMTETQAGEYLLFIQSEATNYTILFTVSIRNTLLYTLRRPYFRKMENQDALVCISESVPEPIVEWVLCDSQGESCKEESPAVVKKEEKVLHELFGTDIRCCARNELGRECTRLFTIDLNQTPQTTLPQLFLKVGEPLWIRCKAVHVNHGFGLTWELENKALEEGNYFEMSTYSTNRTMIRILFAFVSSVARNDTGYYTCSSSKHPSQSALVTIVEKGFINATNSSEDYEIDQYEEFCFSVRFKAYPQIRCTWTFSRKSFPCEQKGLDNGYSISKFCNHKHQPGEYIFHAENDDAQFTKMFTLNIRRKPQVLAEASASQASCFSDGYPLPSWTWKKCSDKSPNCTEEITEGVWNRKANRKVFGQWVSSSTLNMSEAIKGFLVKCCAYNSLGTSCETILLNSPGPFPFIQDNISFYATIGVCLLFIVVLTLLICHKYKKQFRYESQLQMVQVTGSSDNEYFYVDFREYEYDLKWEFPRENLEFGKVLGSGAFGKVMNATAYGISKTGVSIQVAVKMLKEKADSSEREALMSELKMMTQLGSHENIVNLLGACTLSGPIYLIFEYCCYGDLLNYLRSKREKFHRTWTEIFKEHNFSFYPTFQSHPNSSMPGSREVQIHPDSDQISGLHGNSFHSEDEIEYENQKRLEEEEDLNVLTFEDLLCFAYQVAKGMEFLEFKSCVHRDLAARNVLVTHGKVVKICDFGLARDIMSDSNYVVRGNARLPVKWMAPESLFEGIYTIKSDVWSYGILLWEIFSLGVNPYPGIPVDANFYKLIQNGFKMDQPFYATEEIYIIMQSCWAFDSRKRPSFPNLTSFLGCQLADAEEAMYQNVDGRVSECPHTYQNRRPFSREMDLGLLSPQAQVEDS

MV4-11 [2] = assay: Induction of apoptosis in human MV4-11 cells after 24 hrs by annexin V-FITC/propidium iodide staining-based FACS flow cytometric analysis; assay type: functional, cell-based
MV4-11 [3] = assay: Antitumor activity against FLT3-ITD-positive human MV4-11 cells xenografted in NOD-SCID mouse assessed as tumor regression at 10 mg/kg/day, po administered 18 days measured every 3 days for 18 days; assay type: functional, organism-based
Summary of the method: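 NOD-SCID mice (5–6 weeks) implanted sc with 1 × 10⁸/mL MV4-11 cells (100 μL) in serum-free medium. Grouped at 300–500 mm³, six per group, then dosed orally once daily for 18 days. Vehicle was 12.5% castor oil, 12.5% ethanol, 75% water. Tumor volume = long × short²/2, measured every 3 d.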

Raji = assay: Cytotoxicity against human Raji cells assessed as growth inhibition after 72 hrs by MTT assay
MV4-11 [4] = assay: Induction of apoptosis in human MV4-11 cells assessed as early apoptotic cells at 0.1 uM after 24 hrs by annexin V-FITC/propidium iodide staining-based FACS flow cytometric analysis (reference value: 1.61%); assay type: functional
Aurora kinase B = Aurora kinase B (Homo sapiens, UniProt Q96GD4); assay: Inhibition of aurora-B (unknown origin)
DU-145 = assay: Cytotoxicity against human DU145 cells assessed as growth inhibition after 72 hrs by MTT assay; conditions: DU-145, 72 h
[5] = target: Serine/threonine-protein kinase Chk1 (Homo sapiens, UniProt O14757); assay: Inhibition of CHEK1 (unknown origin)
Mus musculus = assay: Inhibition of FLT3-ITD mutant in human MV4-11 cells xenografted in NOD-SCID mouse assessed as inhibition of STAT5 phosphorylation at 10 mg/kg/day, po after 3 days by immunostaining method relative to vehicle-treated control; assay type: functional, organism-based
Summary of the method: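 Mice (NOD-SCID) bearing sc MV4-11 tumors given 10 mg/kg/d by oral gavage. Tumors removed after 2–4 days and formalin-fixed. Sections immunostained for Ki67 (proliferation) or p-STAT5, or TUNEL-stained (apoptosis). Imaged by light microscopy and compared with vehicle group.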

[6] = target: Serine/threonine-protein kinase pim-1 (Homo sapiens, UniProt P11309); assay: Inhibition of Pim-1 (unknown origin)
[7] = target: T1, Receptor-type tyrosine-protein kinase FLT3; assay: Inhibition of FLT3 (unknown origin)
[8] = target: RAF proto-oncogene serine/threonine-protein kinase (Homo sapiens, UniProt P04049); assay: Inhibition of c-RAF (unknown origin)
MV4-11 [9] = assay: Induction of apoptosis in human MV4-11 cells assessed as late apoptotic cells at 0.03 uM after 24 hrs by annexin V-FITC/propidium iodide staining-based FACS flow cytometric analysis (reference value: 4.28%); assay type: functional
[10] = Apparent half life in Sprague-Dawley rat at 10 mg/kg/day, po; assay type: ADME, organism-based; set-up: route oral; conditions: in vivo, read-out: t1/2(app) (converted)
[11] = target: Tyrosine-protein kinase SYK (Homo sapiens, UniProt P43405); assay: Inhibition of SYK (unknown origin)
A549 = assay: Cytotoxicity against human A549 cells assessed as growth inhibition after 72 hrs by MTT assay; conditions: A549, 72 h
KARPAS-299 = assay: Cytotoxicity against human KARPAS299 cells assessed as growth inhibition after 72 hrs by MTT assay; conditions: KARPAS-299, 72 h
[12] = target: T1, Receptor-type tyrosine-protein kinase FLT3; assay: Inhibition of FLT3 in human MV4-11 cells assessed as inhibition of Erk1/2 phosphorylation after 20 hrs by Western blotting analysis; assay type: cell-based
[13] = target: Mitogen-activated protein kinase kinase kinase 9 (Homo sapiens, UniProt P80192); assay: Inhibition of MLK1 (unknown origin)
[14] = Cytotoxicity against human SK cells assessed as growth inhibition after 72 hrs by MTT assay
[15] = target: Receptor tyrosine-protein kinase erbB-2 (Homo sapiens, UniProt P04626); assay: Inhibition of ERBB2 (unknown origin)
Summary of the method: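 Single selected panel of recombinant human protein kinases, screened in vitro. The value reported is the IC50 against each kinase.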

[16] = target: Megakaryocyte-associated tyrosine-protein kinase (Homo sapiens, UniProt P42679); assay: Inhibition of CTK (unknown origin)
[17] = target: Dual specificity mitogen-activated protein kinase kinase 1 (Homo sapiens, UniProt Q02750); assay: Inhibition of MEK1 (unknown origin)
MV4-11 [18] = assay: Induction of apoptosis in human MV4-11 cells assessed as early apoptotic cells at 0.003 uM after 24 hrs by annexin V-FITC/propidium iodide staining-based FACS flow cytometric analysis (reference value: 1.61%); assay type: functional
U-937 = assay: Cytotoxicity against human U937 cells assessed as growth inhibition after 72 hrs by MTT assay; conditions: U-937, 72 h

Sequence of Aurora kinase B (Q96GD4 whole entry): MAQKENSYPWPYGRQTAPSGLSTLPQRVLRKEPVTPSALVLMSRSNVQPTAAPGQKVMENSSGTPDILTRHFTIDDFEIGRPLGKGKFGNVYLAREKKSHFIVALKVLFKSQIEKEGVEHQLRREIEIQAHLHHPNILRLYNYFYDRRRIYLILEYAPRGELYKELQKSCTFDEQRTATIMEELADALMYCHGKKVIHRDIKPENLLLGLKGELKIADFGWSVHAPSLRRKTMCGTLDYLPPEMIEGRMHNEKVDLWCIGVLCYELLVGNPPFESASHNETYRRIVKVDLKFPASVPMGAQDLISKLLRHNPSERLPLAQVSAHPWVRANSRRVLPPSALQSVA
Sequence of RAF proto-oncogene serine/threonine-protein kinase (P04049 whole entry): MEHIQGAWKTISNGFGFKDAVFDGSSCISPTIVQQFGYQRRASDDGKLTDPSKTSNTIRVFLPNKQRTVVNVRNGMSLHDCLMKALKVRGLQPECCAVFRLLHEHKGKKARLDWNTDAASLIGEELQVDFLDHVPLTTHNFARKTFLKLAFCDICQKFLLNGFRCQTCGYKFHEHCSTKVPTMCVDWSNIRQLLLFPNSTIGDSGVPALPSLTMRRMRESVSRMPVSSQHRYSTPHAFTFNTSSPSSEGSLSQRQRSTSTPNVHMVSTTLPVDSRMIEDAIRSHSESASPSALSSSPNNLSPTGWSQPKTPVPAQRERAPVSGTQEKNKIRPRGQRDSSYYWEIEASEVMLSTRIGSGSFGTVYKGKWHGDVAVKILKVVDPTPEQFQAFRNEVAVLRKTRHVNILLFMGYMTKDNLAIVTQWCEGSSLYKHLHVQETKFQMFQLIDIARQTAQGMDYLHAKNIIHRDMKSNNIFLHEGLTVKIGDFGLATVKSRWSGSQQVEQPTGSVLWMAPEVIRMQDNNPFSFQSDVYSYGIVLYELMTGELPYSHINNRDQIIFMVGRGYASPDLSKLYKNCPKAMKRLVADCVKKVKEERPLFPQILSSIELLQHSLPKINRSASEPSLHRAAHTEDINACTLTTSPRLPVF
Sequence of Serine/threonine-protein kinase Chk1 (O14757 whole entry): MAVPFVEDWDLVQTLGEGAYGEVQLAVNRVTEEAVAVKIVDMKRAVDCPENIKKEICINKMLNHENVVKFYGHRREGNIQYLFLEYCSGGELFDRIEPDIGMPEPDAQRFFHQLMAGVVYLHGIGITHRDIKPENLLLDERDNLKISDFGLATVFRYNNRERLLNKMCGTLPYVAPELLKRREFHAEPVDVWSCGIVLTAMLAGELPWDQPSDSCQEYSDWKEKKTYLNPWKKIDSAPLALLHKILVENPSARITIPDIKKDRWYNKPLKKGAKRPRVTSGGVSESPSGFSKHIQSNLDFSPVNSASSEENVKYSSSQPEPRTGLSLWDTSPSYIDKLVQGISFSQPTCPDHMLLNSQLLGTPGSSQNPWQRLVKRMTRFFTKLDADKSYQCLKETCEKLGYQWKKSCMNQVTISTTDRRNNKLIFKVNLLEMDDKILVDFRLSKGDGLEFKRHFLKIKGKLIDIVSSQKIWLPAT
Sequence of Mitogen-activated protein kinase kinase kinase 9 (P80192 whole entry): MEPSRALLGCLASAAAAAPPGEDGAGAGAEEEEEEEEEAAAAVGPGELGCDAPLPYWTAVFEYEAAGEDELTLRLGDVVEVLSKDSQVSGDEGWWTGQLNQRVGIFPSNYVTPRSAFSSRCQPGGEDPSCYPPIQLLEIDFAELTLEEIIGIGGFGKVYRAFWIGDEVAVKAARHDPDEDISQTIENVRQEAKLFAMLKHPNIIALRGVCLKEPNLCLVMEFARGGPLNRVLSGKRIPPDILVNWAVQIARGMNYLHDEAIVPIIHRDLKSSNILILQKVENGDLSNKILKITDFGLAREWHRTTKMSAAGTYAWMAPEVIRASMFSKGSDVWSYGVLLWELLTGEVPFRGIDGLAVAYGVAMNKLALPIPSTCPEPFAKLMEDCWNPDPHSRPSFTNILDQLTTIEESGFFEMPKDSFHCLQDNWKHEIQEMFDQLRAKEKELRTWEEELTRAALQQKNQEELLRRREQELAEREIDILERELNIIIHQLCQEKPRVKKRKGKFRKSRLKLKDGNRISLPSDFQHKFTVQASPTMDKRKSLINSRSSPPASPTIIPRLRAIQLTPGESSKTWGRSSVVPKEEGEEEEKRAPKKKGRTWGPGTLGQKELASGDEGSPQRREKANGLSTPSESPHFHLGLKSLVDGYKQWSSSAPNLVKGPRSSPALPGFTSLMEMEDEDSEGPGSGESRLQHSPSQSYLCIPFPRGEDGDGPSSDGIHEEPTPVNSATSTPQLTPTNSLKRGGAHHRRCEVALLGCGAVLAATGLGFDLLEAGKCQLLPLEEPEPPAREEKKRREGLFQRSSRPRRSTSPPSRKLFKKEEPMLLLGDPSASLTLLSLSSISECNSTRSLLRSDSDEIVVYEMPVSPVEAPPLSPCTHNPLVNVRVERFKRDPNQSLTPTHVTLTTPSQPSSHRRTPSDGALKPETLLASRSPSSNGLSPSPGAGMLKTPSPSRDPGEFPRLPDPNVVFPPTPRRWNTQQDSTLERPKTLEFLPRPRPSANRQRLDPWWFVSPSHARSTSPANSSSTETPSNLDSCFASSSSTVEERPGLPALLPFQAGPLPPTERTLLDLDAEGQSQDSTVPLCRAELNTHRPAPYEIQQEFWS
Sequence of Receptor tyrosine-protein kinase erbB-2 (P04626 whole entry): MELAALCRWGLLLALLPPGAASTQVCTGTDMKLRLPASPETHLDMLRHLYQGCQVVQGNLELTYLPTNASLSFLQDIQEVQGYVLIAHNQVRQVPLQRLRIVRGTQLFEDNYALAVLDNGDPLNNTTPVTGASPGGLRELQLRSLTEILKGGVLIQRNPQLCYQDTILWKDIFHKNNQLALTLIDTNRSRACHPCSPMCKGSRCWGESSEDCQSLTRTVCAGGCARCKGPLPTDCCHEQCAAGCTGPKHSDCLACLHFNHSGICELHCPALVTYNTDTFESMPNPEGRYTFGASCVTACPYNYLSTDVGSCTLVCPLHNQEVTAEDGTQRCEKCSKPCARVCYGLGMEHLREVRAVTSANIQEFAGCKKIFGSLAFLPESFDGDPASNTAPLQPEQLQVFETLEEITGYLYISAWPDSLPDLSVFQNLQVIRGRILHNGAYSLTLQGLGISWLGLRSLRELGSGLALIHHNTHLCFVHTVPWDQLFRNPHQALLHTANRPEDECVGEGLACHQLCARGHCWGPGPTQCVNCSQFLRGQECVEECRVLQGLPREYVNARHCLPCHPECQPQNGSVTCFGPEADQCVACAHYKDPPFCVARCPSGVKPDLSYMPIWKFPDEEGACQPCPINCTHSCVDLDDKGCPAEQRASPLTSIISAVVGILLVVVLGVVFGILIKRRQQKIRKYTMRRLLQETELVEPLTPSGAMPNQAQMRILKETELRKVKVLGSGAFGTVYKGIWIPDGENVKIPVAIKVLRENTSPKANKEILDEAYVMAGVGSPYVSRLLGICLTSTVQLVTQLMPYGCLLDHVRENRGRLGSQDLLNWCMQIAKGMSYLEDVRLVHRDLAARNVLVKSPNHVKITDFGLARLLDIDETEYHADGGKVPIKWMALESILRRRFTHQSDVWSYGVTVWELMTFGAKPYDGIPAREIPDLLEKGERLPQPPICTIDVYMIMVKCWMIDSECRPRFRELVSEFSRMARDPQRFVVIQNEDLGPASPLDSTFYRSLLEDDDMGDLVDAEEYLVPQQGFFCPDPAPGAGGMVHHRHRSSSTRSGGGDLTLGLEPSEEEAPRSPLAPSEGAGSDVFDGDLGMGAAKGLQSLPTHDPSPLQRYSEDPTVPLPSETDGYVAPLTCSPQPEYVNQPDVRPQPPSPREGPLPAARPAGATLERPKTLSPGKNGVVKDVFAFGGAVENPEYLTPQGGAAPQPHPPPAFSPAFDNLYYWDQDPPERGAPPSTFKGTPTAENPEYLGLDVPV
Sequence of Megakaryocyte-associated tyrosine-protein kinase (P42679 whole entry): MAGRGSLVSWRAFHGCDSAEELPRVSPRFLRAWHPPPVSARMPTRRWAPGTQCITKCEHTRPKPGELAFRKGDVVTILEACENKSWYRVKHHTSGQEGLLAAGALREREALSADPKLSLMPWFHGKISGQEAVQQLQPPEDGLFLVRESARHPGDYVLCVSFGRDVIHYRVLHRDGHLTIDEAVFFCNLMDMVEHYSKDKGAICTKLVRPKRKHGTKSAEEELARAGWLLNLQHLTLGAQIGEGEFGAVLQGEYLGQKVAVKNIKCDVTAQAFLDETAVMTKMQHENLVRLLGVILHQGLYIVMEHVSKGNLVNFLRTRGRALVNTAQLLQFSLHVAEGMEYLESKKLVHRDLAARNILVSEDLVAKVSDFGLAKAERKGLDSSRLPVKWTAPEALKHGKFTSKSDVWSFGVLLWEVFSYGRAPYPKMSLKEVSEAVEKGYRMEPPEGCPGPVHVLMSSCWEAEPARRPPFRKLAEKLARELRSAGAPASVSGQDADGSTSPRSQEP
Sequence of Dual specificity mitogen-activated protein kinase kinase 1 (Q02750 whole entry): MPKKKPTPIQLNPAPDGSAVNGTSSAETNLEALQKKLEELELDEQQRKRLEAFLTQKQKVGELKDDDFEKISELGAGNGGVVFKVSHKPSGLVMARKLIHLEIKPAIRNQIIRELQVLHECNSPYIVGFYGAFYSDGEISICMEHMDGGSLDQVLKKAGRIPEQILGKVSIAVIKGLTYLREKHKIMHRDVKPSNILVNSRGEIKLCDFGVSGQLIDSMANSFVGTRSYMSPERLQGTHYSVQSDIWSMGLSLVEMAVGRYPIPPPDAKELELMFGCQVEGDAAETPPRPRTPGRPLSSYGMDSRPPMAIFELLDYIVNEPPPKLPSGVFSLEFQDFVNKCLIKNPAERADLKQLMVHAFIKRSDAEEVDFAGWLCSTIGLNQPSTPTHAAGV
Sequence of Serine/threonine-protein kinase pim-1 (P11309 whole entry): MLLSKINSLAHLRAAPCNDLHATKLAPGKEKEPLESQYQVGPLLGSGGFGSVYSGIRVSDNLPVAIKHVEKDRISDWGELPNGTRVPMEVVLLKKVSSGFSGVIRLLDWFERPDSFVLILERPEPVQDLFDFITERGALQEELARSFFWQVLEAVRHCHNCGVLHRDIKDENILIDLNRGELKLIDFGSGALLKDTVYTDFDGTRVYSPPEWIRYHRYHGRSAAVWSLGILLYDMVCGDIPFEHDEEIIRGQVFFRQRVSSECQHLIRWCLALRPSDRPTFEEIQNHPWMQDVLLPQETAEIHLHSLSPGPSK

**Q.** For `O=C(Nc1ccc(Oc2ncnc3[nH]ncc23)cc1)Nc1ccc(Cl)c(C(F)(F)F)c1`, which IC50 [1] is on record?
**A.** Its IC50 is 0.003 µM.

**Q.** What about the Activity (MV4-11 [2]) of the same compound?
**A.** Its Activity is “Dose-dependent effect”.

**Q.** And the Activity (MV4-11 [3])?
**A.** Its Activity is “Active”.

**Q.** What about the IC50 (Raji) of the same compound?
**A.** The IC50 was greater than 10 µM.

**Q.** What about the Activity (MV4-11 [4]) of the same compound?
**A.** Its Activity is 9.96%.

**Q.** What about the IC50 (Aurora kinase B) of the same compound?
**A.** The IC50 was greater than 10 µM.

**Q.** What about the IC50 (DU-145) of the same compound?
**A.** The IC50 was greater than 10 µM.

**Q.** What about the IC50 [5] of the same compound?
**A.** Its IC50 is greater than 10 µM.

**Q.** And the inhibition (Mus musculus)?
**A.** The inhibition was “Active”.

**Q.** What about the IC50 [6] of the same compound?
**A.** The IC50 was greater than 10 µM.

**Q.** What about the IC50 [7] of the same compound?
**A.** Its IC50 is 0.039 µM.

**Q.** What about the IC50 [8] of the same compound?
**A.** Its IC50 is 0.072 µM.

**Q.** What about the Activity (MV4-11 [9]) of the same compound?
**A.** Its Activity is 17.8%.

**Q.** What about the half-life [10] of the same compound?
**A.** The half-life was 12.6 h.

**Q.** And the IC50 [11]?
**A.** Its IC50 is greater than 10 µM.

**Q.** What about the IC50 (A549) of the same compound?
**A.** The IC50 was greater than 10 µM.

**Q.** And the IC50 (KARPAS-299)?
**A.** Its IC50 is greater than 10 µM.

**Q.** What about the IC50 [12] of the same compound?
**A.** The IC50 was 0.001 µM.

**Q.** And the IC50 [13]?
**A.** The IC50 was greater than 10 µM.

**Q.** And the IC50 [14]?
**A.** Its IC50 is greater than 10 µM.

**Q.** What about the IC50 [15] of the same compound?
**A.** Its IC50 is greater than 10 µM.

**Q.** What about the IC50 [16] of the same compound?
**A.** The IC50 was greater than 10 µM.

**Q.** And the IC50 [17]?
**A.** The IC50 was greater than 10 µM.

**Q.** And the Activity (MV4-11 [18])?
**A.** Its Activity is 5.16%.

**Q.** What about the IC50 (U-937) of the same compound?
**A.** The IC50 was greater than 10 µM.
